Test results published in the RNAGym collection of RNA variant scans (doi:10.1126/science.aae0568).
This sample holds only a part of the variants without activity.

B1: tRNA (parent)
chain: GUUCCGUUGGCGUAAUGGUAACGCGUCUCCCUCCUAAGGAGAAGACUGCGGGUUCGAGUCCCGUACGGAACG

Variants of: B1
Assay: yeast fitness relative to wild type (ratio to wild type); higher = fitter; tRNA-Arg(CCU), competitive growth, 37 C, YPD
Method in brief: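 Gene amplicons from the start population and from each of six end populations were read by 100-nucleotide paired-end sequencing. Those end populations came from pooled Saccharomyces cerevisiae strains carrying tRNA-Arg(CCU) gene variants at the native locus, competed in YPD at 37°C for 24 hours. Fitness relative to wild type was worked out from changes in genotype frequencies. Genotypes needed ≥ 100 starting reads, and estimates < 0.5 were set to 0.5.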

| Variant | yeast fitness |
| --- | --- |
| GUUCCGUUGGUGUAAUGGUAAGGCGUCUCCCUCCUAAGGAGAAGACUGCGGGUUCGAGUCCCGUACGGCACG [C11U C22G A69C] | 0.653 |
| GUUCCGUUGGUGUAAUGGUAACGCGUUUACCUGCUAAGGAGAAGACUGCGGGUUCGAGUCCCGUAAGGAACG [C11U C27U C29A C33G C66A] | ≤ 0.5 |
| GUUCCGUUGGUGUAAUGGUAACGGGUCUCCCUCCUAAGGAGAAGACUGCUGGUUCGAGUCCCCUACAGAACG [C11U C24G G50U G63C G67A] | ≤ 0.5 |
| GUUCCGUUGGUGUAAUGGUAACGCGUUUCCCUCCUAAGGAGAAGCCUGCGGGUUCGCGUCCCGUACGGAACG [C11U C27U A45C A57C] | ≤ 0.5 |
| GUUCCGUUGGUGUAAUGGUAACGUGUCUCCCUCGUAAGGAGAAGACUGCGGGUUCGAGUCCCGAACGGAACG [C11U C24U C34G U64A] | ≤ 0.5 |
| GUUCCGUUGGUGUAAUGGUAAUGCGUCUCCCUCCUAAGGCGAAGACUGCGGGUUCGAGUCCCGUACGGAACG [C11U C22U A40C] | 0.558 |
| GUUCCGUUGGUGUAAUGGUAACGGGUCUCCCUACUAAGGCGAAGACUGCGGGUUCGAGUCCCGUUCGGAACG [C11U C24G C33A A40C A65U] | 0.641 |
| GUUCCGUUGGUGUAAUGGUAACGCGUCUGCCUCCUUAGGAGAAGACUGCGGGUUCGAGUCCCGUAAGGAACG [C11U C29G A36U C66A] | ≤ 0.5 |
| GUUCCGUUGGUGUAAUGGUAAUGCGUCUCCCUCCUAAGGAGAAGACUGCGGGUUUGAGUCCCGUACGGAACG [C11U C22U C55U] | 0.681 |
| GUUCCGUUGGUGUAAUGGUAACGUGUCUCCCUCGUAAGGAGAAGACUGCGGGUUCGAGUCCCGUACGGAACG [C11U C24U C34G] | ≤ 0.5 |
| GUUCCGUUGGUGUAAUGGUAACGAGUCUCCUUUCUAUGGAGAAGACUACGGGUUCGAGUCCCGUACAGAACG [C11U C24A C31U C33U A37U G48A G67A] | ≤ 0.5 |
| GUUCCGUUGGUGUAAUGGUAACGGGUGUCCCUCCUAAGGAGAAGACUGCGGGUUCGAGUCCCGUACGGAACG [C11U C24G C27G] | ≤ 0.5 |
| GUUCCGUUGGUGUAAUGGUAAUGCGUCUCCCUCCUAAGGAGAAGACUGCGGGUUCGUGUCCCGUACGGACCG [C11U C22U A57U A70C] | ≤ 0.5 |
| GUUCCGUUGGUGUAAUGGUAACGUGUCUCCCUCCUAAGGAGAACACUGAGGGUUCGAGUCCCGUACGGAACG [C11U C24U G44C C49A] | ≤ 0.5 |
| GUUCCGUUGGUGUAAUGGUAACGCGUGUCCCUCCUAAGGAGCAGACUGCGGGUUCGAGUCCCGUACGAAACG [C11U C27G A42C G68A] | ≤ 0.5 |
| GUUCCGUUGGUGUAAUGGUAACGUGUCUCCCUCUUAAGGAGAAGACUGCGGGUUCGAGUCUCGUACGGAACG [C11U C24U C34U C61U] | ≤ 0.5 |
| GUUCCGUUGGUGUAAUGGUAAGGCGUCUGCCUCCUAAGGAAAAGACUGCGGGUACGAGUCCCGGACGGAACG [C11U C22G C29G G41A U54A U64G] | ≤ 0.5 |
| GUUCCGUUGGUGUAAUGGUAACGCGUCUACCUCCUAAGGAGAAGACUGCGGGUUCGGGUCCCGUACGGAACG [C11U C29A A57G] | ≤ 0.5 |
| GUUCCGUUGGUGUAAUGGUAAUGCGUCUCCCUCCUAAGGAGAAGACUGCGGGUUCGAGUCCCGUACGGAACG [C11U C22U] | 0.855 |

| Variant | yeast fitness |
| --- | --- |
| GUUCCGUUGGUGUAAUGGUAACGGGUCUCCCUCCUAAGGAGAAGACUGCGGGUUCGAGUCCCGUACGGAUCG [C11U C24G A70U] | 0.557 |
| GUUCCGUUGGUGUAAUGGUAAGGCGUCUCCCUCCUAAGGAGAAGACUGCGGCUUCUAGUCCCGUACGGAACG [C11U C22G G52C G56U] | ≤ 0.5 |
| GUUCCGUUGGUGUAAUGGUAAUGCGUCUCCCUCCUAAGGAGAAGACUCCGGGUGUGAGUCCCGUACGGAACG [C11U C22U G48C U54G C55U] | ≤ 0.5 |
| GUUCCGUUGGUGUAAUGGUAAGGCGUCUCCCUCCUAAGGAGAAGACUGCGGGUUCGAGUCCUGUACGGACCG [C11U C22G C62U A70C] | ≤ 0.5 |
| GUUCCGUUGGUGUAAUGGUAAUGCGUCUCCCUCCUAAGGAGAAGACUGCGGGUUCGUGUCCCGUACGGAACG [C11U C22U A57U] | 0.512 |
| GUUCCGUUGGUGUAAUGGUAACGCGUUUCCAUCCUAAGGAGGAGACUGGGAGUUCGAGUCCCGUACGGAACG [C11U C27U C31A A42G C49G G51A] | ≤ 0.5 |
| GUUCCGUUGGUGUAAUGGUAACGGGUCUCCCUACUAAGGCGAAGACUGCCGGUUCGAGUCCCGUACGGAACG [C11U C24G C33A A40C G50C] | ≤ 0.5 |
| GUUCCGUUGGUGUAAUGGUAACGCGUCUACCUCCUAAGGAGAAGACUGCGGGUUCGAGUCCCGUACGGAACG [C11U C29A] | 0.824 |
| GUUCCGUUGGUGUAAUGGUAACGCGUCUACGUCCUAAGGAGAAGACUGCGGGUUCGAGUCCCGUACGGAACG [C11U C29A C31G] | ≤ 0.5 |
| GUUCCGUUGGUGUAAUGGUAACGCGUAUCCCUCCUAAGGAGAAGACUACGGGAUCGAGUCUCGUACGGAACG [C11U C27A G48A U53A C61U] | ≤ 0.5 |
| GUUCCGUUGGUGUAAUGGUAACGCGUUUCCAUCCCAAGGAGAAGACUGCGGGUUCGAGUGCCGUACGGACCG [C11U C27U C31A U35C C60G A70C] | ≤ 0.5 |
| GUUCCGUUGGUGUAAUGGUAACGUGUCUCCCUCCUAAGGAGAAGGGUGCGGGUUGGAGUCCCGUACGGAACG [C11U C24U A45G C46G C55G] | ≤ 0.5 |
| GUUCCGUUGGUGUAAUGGUAACGUGUCUCCCUCCUAAGGAGAAGACUGAGGGUUCGAGUCCAGUACGGAACG [C11U C24U C49A C62A] | ≤ 0.5 |
| GUUCCGUUGGUGUAAUGGUAACGCGUUUCCCUCCCAAGGAGAAGACUGCGGGUUCGAGUCCCGUACGGAACG [C11U C27U U35C] | 0.635 |
| GUUCCGUUGGUGUAAUGGUAAGGCGUCUCCCUUCUAAGGAGAAGACUGCGGGUUCGAGUCCCGUACGGAACG [C11U C22G C33U] | ≤ 0.5 |
| GUUCCGUUGGUGUAAUGGUAACGGGUCUUCCUCCUAAGGAGAAGACUGCAGGUUCGACUCCCAUAUGGAACG [C11U C24G C29U G50A G58C G63A C66U] | ≤ 0.5 |
| GUUCCGUUGGUGUAAUGGUAAGGCGUCUCCCUCCUAAGGAGAAGACUGCGGGUUCGAGUCCCGUACGGAUCG [C11U C22G A70U] | 0.722 |
| GUUCCGUUGGUGUAAUGGUAAUGUGUCUCCCUCCUAAGGAGAAGACUGCGGGUUCGAGUCCCGUACGGAACG [C11U C22U C24U] | 0.56 |
| GUUCCGUUGGUGUAAUGGUAACGCGUUUCCUUCCUCAGGAGAACGCUGCGGGUUCCAGUCCCGUACGGAUCG [C11U C27U C31U A36C G44C A45G G56C A70U] | ≤ 0.5 |
